What was measured:
Integrin alpha-V/beta-5 = Integrin alpha-V/beta-5 (Homo sapiens, UniProt P06756+P18084); assay: Inhibitory concentration for human vitronectin binding to immobilized alphaV-beta5 integrin; assay type: protein-complex assay
Integrin alpha-V/beta-3 = Integrin alpha-V/beta-3 (Homo sapiens, UniProt P05106+P06756); assay: Inhibitory concentration for human vitronectin binding to immobilized alphaV-beta3 integrin; assay type: protein-complex assay
[1] = Oral bioavailability in rat; assay type: ADME, organism-based; details: in vivo
Summary of the method: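 Rats dosed orally at 10 mg/kg (N = 4) and intravenously at 2 mg/kg (N = 4) unless otherwise noted. The oral vehicle was D5W (5% dextrose) adjusted to pH 2 with 0.1 N HCl. Plasma drug levels were measured by LC/MS, and bioavailability was derived by comparing oral with intravenous exposure.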

[2] = biological target: Integrin alpha-IIb/beta-3 (Homo sapiens, UniProt P05106+P08514); assay: Inhibitory concentration for biotinylated fibrinogen binding to immobilized alpha IIb beta-3 integrin; assay type: protein-complex assay
[3] = Maximum plasma concentration when administered perorally at 30 mg/kg dose; assay type: ADME, organism-based; parameters: dose 30 mg/kg, route oral; details: rat, po
[4] = Plasma half-life when administered perorally at 30 mg/kg dose; assay type: ADME, organism-based; parameters: dose 30 mg/kg, route oral; details: rat, po
[5] = Time to reach maximum plasma concentration when administered perorally at 15 mg/kg dose in rat; assay type: ADME, organism-based; parameters: dose 15 mg/kg, route oral; details: po
[6] = Maximum plasma concentration when administered perorally at 15 mg/kg dose in rat; assay type: ADME, organism-based; parameters: dose 15 mg/kg, route oral; details: po
[7] = Plasma half-life when administered perorally at 10 mg/kg dose; details: rat, in vivo, po

Chain of Integrin alpha-IIb/beta-3 (P05106 27-788 limits assumed): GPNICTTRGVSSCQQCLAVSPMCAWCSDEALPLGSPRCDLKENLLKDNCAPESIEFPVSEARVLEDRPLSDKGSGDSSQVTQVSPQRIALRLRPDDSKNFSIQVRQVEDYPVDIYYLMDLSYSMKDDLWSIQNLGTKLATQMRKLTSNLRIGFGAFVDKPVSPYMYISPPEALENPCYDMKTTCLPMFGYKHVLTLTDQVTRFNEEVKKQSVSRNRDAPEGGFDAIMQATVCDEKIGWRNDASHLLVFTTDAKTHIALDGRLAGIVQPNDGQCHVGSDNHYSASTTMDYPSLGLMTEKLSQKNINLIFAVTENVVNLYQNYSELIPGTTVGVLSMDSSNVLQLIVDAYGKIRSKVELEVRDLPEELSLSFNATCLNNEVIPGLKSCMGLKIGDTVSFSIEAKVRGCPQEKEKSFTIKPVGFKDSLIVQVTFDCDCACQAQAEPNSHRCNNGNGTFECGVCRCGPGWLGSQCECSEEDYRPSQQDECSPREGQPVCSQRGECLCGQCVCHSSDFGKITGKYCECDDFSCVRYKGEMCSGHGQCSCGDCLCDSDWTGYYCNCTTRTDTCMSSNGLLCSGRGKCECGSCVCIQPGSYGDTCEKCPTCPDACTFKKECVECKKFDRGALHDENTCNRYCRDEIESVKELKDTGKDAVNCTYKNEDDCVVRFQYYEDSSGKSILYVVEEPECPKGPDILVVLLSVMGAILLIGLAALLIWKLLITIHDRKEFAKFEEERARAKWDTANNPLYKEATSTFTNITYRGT
Chain of Integrin alpha-IIb/beta-3 (P08514 32-887 limits assumed): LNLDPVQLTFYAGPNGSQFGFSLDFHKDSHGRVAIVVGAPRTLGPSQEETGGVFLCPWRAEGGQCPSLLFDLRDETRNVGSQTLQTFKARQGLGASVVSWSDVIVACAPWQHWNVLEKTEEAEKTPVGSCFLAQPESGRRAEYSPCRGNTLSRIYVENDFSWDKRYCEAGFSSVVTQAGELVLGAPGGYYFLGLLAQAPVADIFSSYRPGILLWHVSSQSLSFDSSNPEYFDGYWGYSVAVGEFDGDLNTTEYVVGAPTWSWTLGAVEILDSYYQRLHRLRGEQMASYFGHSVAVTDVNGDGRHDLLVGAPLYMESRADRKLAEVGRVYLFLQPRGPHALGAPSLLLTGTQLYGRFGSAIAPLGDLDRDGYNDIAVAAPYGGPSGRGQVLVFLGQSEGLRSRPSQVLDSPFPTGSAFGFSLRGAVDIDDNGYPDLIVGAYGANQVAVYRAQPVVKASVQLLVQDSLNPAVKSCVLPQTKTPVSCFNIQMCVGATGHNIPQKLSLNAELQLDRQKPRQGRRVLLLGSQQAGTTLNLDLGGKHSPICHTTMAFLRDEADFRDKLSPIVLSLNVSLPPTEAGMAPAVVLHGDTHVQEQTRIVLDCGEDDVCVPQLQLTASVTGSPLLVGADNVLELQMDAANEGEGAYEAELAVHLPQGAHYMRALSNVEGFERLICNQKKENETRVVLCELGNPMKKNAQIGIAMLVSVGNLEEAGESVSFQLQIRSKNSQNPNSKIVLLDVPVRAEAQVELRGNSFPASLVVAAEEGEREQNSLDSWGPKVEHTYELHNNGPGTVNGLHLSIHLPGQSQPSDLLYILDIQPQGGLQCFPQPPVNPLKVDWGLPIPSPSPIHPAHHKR
Chain of Integrin alpha-IIb/beta-3 (P08514 891-1039 limits assumed): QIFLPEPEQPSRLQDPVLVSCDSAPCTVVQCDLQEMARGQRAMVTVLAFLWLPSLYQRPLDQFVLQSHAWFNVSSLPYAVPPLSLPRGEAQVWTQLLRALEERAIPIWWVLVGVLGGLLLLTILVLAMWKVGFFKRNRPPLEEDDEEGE
Chain of Integrin alpha-V/beta-3 (P05106 27-788 limits assumed): as the sequence (P05106 27-788 limits assumed) above
Chain of Integrin alpha-V/beta-3 (P06756 31-889 limits assumed): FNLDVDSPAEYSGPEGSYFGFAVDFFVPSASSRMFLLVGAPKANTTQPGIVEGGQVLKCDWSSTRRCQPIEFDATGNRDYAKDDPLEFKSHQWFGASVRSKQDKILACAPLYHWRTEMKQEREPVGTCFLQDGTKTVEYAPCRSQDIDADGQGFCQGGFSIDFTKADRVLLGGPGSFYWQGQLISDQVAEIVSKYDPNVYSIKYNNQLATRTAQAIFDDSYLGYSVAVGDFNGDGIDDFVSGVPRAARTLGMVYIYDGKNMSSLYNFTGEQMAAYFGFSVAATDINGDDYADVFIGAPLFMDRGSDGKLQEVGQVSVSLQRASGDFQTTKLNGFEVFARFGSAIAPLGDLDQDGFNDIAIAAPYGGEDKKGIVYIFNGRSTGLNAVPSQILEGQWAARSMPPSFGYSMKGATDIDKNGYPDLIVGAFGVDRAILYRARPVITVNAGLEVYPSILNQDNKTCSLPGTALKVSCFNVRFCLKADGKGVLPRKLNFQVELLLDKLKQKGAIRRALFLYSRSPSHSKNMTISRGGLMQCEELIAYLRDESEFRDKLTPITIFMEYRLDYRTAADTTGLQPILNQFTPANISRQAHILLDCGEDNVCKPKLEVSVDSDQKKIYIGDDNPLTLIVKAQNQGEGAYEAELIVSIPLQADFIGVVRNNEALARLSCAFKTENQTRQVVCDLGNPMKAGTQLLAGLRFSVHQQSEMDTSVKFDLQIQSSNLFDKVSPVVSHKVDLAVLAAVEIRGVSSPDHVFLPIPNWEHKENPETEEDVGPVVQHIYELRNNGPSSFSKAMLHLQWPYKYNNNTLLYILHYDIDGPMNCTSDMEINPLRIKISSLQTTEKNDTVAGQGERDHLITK
Chain of Integrin alpha-V/beta-3 (P06756 891-1048 limits assumed): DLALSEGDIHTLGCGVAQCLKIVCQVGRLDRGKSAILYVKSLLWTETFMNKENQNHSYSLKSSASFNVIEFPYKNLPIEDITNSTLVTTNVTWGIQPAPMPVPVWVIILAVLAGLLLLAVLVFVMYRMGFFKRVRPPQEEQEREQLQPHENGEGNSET
Chain of Integrin alpha-V/beta-5 (P06756 31-889 limits assumed): as the sequence (P06756 31-889 limits assumed) above
Chain of Integrin alpha-V/beta-5 (P06756 891-1048 limits assumed): as the sequence (P06756 891-1048 limits assumed) above
Chain of Integrin alpha-V/beta-5 (P18084 24-799 limits assumed): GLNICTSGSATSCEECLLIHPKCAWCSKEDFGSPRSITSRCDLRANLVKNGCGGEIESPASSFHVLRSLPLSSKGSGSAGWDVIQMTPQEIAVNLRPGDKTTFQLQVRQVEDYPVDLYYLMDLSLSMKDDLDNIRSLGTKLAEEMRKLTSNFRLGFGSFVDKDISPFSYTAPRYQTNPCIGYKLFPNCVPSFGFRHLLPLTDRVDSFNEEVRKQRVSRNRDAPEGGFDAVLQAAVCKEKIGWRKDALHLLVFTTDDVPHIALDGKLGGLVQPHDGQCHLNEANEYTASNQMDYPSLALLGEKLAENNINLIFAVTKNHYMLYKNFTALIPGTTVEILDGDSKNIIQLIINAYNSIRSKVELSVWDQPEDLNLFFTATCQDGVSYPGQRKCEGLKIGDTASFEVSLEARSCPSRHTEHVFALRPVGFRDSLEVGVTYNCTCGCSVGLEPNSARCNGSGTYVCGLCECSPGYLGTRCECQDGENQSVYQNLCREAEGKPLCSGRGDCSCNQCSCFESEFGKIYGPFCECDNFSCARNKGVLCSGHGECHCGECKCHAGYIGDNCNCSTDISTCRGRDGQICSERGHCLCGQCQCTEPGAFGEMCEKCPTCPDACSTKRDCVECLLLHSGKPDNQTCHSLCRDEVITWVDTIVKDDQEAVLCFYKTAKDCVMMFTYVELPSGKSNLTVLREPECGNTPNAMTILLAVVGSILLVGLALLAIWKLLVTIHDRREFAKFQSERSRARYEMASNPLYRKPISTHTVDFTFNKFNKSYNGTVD

SMILES	IC50 (Integrin alpha-V/beta-5) [nM]	IC50 (Integrin alpha-V/beta-3) [nM]	bioavailability [1] [%]	IC50 [2] [nM]	Cmax ([3]; plasma) [nM]	half-life [4] [h]	F [1] [%]	Tmax [5] [h]	Cmax [6] [nM]	Cmax ([3]; in vivo) [nM]	T1/2 [7] [h]
O=C(O)C[C@@H](C1CCN(C(=O)CCCc2ccc3c(n2)NCCC3)CC1)C1CNc2ccccc2C1 (mixture of isomers)	260	3.7		15000			100				
O=C(O)CC(CC1CCN(C(=O)CCc2ccc3c(n2)NCCC3)CC1)C1CNc2ccccc2C1 (racemic)				14000				2	21000		
CN1CC(C(CC(=O)O)CC2CCN(C(=O)CCc3ccc4c(n3)NCCC4)CC2)Cc2ccccc21 (racemic)	180	49		> 50000							
O=C(O)C[C@@H](C1CCN(C(=O)CCCc2ccc3c(n2)NCCC3)CC1)C1CNc2ccccc2C1 (single isomer, unassigned; isomer b)	2500	70		> 50000							
O=C(O)C[C@@H](C1CCN(C(=O)CCCc2ccc3c(n2)NCCC3)CC1)C1CNc2ccccc2C1 (single isomer, unassigned; isomer d)	160	5.4		17000			52			58000	1
O=C(O)C[C@@H](CC1CCN(C(=O)CCc2ccc3c(n2)NCCC3)CC1)c1cnc2c(c1)CCCC2 (stereo in doubt; 28)	11	1.6		3000			0				
COc1ccc([C@@H](CC(=O)O)CC2CCN(C(=O)CCc3ccc4c(n3)NCCC4)CC2)cn1 (stereo in doubt; 34)	2.7	0.7		6100			8			900	
O=C(O)C[C@@H](C1CCN(C(=O)CCCc2ccc3c(n2)NCCC3)CC1)C1CNc2ccccc2C1 (stereo in doubt; form 1)	44	1.6		13000		2	46			8000	
O=C(O)C[C@@H](CC1CCN(C(=O)CCc2ccc3c(n2)NCCC3)CC1)c1cnc2c(c1)CCCC2 (stereo in doubt; form 1)	1000	26		> 50000							
COc1ccc([C@@H](CC(=O)O)CC2CCN(C(=O)CCc3ccc4c(n3)NCCC4)CC2)cn1 (stereo in doubt; form 2)	98	16		> 50000							
O=C(O)C[C@@H](C1CCN(C(=O)CCCc2ccc3c(n2)NCCC3)CC1)C1CNc2ccccc2C1 (stereo in doubt; form 2)	1500	100		> 50000							
O=C(O)C[C@@H](CC1CCN(C(=O)CCc2ccc3c(n2)NCCC3)CC1)c1cnc2c(c1)CCCC2 (stereo in doubt; form 4)	2200	52		> 50000							

These reach a lower IC50 [2]. Values come first.

IC50 (Integrin alpha-V/beta-5) [nM]	IC50 (Integrin alpha-V/beta-3) [nM]	bioavailability [1] [%]	IC50 [2] [nM]	Cmax ([3]; plasma) [nM]	half-life [4] [h]	F [1] [%]	Tmax [5] [h]	Cmax [6] [nM]	Cmax ([3]; in vivo) [nM]	T1/2 [7] [h]	SMILES
36	0.5	1	870								O=C(O)C[C@H](c1cnc2ccccc2c1)C1CCN(C(=O)CCCc2ccc3c(n2)NCCC3)CC1
2.2	0.8	4	1100	500	3						O=C(O)C[C@@H](CC1CCN(C(=O)CCc2ccc3c(n2)NCCC3)CC1)c1cnc2ccccc2c1
270	2.6		2900								O=C(O)C[C@H](NC(=O)C1CCN(C(=O)CCc2ccc3c(n2)NCCC3)CC1)c1cnc2ccccc2c1
470	3.6	4	170	800	7						O=C(O)C[C@H](NC(=O)C1CCN(C(=O)CCCNC2=NCCN2)CC1)c1cnc2ccccc2c1
2.9	4		1200								O=C(O)C[C@@H]1Cc2ccc(OCCCNc3ccccn3)cc2Cc2ccccc21
3.1	0.4		1800		2	2			100		COc1ccc([C@@H](CC(=O)O)CC2CCN(C(=O)CCc3ccc4c(n3)NCCC4)CC2)cn1 (stereo in doubt; form 1)

From ChEMBL document CHEMBL1138711, “1,2,3,4-Tetrahydroquinoline-containing alphaVbeta3 integrin antagonists with enhanced oral bioavailability” (Bioorg Med Chem Lett, 2004)
